From ChEMBL document CHEMBL1144645, “The discovery of highly selective erbB2 (Her2) inhibitors for the treatment of cancer” (Bioorg Med Chem Lett, 2007)
pIC50: −log10 of the molar value.

How the values were obtained:
[1] = target: Tyrosine-protein kinase Lck (Homo sapiens) (UniProt P06239); test: Inhibition of LCK
[2] = target: T1, Receptor tyrosine-protein kinase erbB-2 (Homo sapiens, UniProt P04626); test: Inhibition of erbB2 expressed in Sf9 cells
In short: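 GST-tagged erbB2 intracellular domain (residues 675–1255) made in baculovirus/Sf9 and purified; ~15 ng enzyme phosphorylates poly(Glu,Tyr) with 1 mM ATP plus inhibitor over 6 min. Phosphotyrosine detected by HRP-PY-54 antibody and TMB, A450. IC50 is the mean of at least two experiments.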

[3] = target: Protein kinase C theta type (Homo sapiens) (UniProt Q04759); test: Inhibition of PKCtheta
[4] = target: Insulin receptor (Homo sapiens) (UniProt P06213); test: Inhibition of IRK
[5] = target: Cyclin-dependent kinase 2 (Homo sapiens) (UniProt P24941); test: Inhibition of CDK2
[6] = target: Tyrosine-protein kinase Fes/Fps (Homo sapiens) (UniProt P07332); test: Inhibition of FES
[7] = target: cAMP-dependent protein kinase (PKA) (Homo sapiens) (UniProt P22694+P17612+P22612); test: Inhibition of PKA; format: protein assay
[8] = target: T2, Tyrosine-protein kinase JAK3 (Homo sapiens) (UniProt P52333); test: Inhibition of JAK3
T2 sequence (whole entry): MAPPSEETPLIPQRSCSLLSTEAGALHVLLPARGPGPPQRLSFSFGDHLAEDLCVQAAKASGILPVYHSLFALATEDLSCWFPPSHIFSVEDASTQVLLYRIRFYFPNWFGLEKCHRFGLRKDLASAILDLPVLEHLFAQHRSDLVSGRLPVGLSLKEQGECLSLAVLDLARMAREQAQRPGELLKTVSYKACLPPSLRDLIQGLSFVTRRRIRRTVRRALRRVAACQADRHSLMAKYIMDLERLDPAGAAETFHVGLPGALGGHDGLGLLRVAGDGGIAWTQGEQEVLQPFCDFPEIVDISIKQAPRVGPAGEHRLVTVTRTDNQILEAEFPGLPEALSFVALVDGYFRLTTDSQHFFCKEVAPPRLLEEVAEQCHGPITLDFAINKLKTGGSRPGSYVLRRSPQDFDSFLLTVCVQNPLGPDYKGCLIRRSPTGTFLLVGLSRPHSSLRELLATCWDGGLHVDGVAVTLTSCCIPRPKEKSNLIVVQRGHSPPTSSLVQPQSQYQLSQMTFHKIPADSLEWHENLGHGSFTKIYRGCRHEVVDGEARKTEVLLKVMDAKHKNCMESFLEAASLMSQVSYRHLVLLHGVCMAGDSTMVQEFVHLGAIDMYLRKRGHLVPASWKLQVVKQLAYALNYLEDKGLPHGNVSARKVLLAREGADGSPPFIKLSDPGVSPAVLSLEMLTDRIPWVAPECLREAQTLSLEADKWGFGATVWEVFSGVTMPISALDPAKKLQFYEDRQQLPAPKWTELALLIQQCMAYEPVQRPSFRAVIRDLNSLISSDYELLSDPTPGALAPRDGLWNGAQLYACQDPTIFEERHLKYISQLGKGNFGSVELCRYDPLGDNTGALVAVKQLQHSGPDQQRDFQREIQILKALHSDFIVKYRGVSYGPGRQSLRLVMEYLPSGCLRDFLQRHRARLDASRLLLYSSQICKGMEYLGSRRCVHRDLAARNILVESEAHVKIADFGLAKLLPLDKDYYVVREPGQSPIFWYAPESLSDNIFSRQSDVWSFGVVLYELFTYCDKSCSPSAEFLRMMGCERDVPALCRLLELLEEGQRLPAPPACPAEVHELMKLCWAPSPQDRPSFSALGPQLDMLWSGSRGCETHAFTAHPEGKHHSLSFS

[9] = target: T1, Receptor tyrosine-protein kinase erbB-2; test: Inhibition of erbB2 in NH3T3 cells; format: cell-based
In short: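 NIH3T3 cells expressing a chimera of EGFR extracellular and erbB2 intracellular domains are plated, exposed to inhibitor for 2 h, then stimulated with human recombinant EGF for 15 min. Receptor phosphotyrosine read with HRP-PY-54 antibody and TMB, A450. IC50 is the mean of at least two experiments.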

[10] = target: Proto-oncogene tyrosine-protein kinase Src (Homo sapiens) (UniProt P12931); test: Inhibition of cSRC
[11] = target: Protein kinase C alpha type (Homo sapiens) (UniProt P17252); test: Inhibition of PKCalpha
[12] = target: Insulin-like growth factor 1 receptor (Homo sapiens) (UniProt P08069); test: Inhibition of IGF1R
[13] = target: Platelet-derived growth factor receptor beta (Homo sapiens) (UniProt P09619); test: Inhibition of PDGFRB
[14] = target: Epidermal growth factor receptor (Homo sapiens) (UniProt P00533); test: Inhibition of EGFR
[15] = Permeability from apical to basolateral side of Caco-2 cell membrane; format: ADME, cell-based; conditions: human, read-out: permeability
[16] = target: Wee1-like protein kinase (Homo sapiens) (UniProt P30291); test: Inhibition of Wee1
[17] = target: Cyclin-dependent kinase 5 (Homo sapiens) (UniProt Q00535); test: Inhibition of CDK5
[18] = target: Epidermal growth factor receptor and ErbB2 (HER1 and HER2) (Homo sapiens) (UniProt P04626+P00533); test: Selectivity for erbB2 over EGFR; format: protein assay
In short: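 Cell selectivity: IC50 ratio between two NIH3T3 lines run under identical conditions, one carrying human EGFR and one carrying the EGFR-extracellular/erbB2-intracellular chimera. Each line takes 2 h inhibitor, then 15 min human recombinant EGF. Phosphotyrosine measured with HRP-PY-54 and TMB at 450 nm.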

T1 sequence (P04626 whole entry, the tested form may be a part): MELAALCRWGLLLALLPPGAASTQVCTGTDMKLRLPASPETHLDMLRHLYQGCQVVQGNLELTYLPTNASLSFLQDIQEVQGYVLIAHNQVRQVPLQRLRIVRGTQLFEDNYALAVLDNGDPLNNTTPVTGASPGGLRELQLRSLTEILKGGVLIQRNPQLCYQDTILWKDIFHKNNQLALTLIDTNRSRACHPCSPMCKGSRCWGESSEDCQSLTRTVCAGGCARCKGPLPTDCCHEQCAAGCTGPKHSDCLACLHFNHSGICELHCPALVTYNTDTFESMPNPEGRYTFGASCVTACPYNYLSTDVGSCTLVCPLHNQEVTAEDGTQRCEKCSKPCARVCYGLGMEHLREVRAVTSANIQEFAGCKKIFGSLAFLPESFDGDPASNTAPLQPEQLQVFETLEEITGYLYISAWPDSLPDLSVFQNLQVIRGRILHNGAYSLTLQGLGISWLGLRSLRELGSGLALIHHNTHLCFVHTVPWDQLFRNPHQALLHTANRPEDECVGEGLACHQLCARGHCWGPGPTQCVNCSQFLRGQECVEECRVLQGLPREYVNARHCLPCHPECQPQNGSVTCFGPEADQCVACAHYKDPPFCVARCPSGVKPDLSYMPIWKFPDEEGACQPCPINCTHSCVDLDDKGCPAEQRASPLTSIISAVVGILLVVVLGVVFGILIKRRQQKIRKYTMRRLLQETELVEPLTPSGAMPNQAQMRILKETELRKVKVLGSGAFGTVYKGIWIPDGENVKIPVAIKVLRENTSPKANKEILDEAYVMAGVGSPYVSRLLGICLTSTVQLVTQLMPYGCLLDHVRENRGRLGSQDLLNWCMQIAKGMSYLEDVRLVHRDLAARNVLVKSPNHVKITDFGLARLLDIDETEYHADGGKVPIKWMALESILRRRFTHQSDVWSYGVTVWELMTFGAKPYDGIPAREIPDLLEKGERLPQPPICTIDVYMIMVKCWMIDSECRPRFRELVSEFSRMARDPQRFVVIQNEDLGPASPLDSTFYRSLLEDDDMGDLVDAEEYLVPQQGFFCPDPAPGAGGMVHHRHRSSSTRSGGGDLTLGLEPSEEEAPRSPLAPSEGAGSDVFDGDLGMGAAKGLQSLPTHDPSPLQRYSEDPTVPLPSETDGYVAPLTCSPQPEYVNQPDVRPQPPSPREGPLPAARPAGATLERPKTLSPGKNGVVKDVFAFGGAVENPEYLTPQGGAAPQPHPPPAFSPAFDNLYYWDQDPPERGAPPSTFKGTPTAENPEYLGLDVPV
Sequence of Insulin receptor (Homo sapiens) (P06213 28-758 limits assumed): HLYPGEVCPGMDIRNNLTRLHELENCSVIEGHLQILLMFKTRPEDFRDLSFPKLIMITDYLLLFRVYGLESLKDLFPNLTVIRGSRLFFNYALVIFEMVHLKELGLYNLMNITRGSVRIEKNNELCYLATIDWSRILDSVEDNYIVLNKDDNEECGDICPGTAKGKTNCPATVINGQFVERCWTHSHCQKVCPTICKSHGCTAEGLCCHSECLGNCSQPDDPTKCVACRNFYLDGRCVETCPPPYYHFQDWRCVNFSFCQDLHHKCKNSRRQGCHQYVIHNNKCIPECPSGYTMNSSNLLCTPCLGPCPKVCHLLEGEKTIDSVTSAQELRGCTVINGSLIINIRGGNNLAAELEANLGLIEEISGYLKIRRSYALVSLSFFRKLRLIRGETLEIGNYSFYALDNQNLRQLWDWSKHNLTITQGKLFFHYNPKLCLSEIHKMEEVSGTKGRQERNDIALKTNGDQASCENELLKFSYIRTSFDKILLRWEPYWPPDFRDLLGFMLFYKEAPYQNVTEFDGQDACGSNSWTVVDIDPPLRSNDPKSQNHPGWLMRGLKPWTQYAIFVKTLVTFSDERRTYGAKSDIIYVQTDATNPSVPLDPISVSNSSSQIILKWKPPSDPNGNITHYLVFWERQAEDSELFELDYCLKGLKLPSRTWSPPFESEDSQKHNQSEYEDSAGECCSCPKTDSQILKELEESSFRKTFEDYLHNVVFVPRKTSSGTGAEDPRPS
Sequence of Insulin receptor (Homo sapiens) (P06213 763-1382 limits assumed): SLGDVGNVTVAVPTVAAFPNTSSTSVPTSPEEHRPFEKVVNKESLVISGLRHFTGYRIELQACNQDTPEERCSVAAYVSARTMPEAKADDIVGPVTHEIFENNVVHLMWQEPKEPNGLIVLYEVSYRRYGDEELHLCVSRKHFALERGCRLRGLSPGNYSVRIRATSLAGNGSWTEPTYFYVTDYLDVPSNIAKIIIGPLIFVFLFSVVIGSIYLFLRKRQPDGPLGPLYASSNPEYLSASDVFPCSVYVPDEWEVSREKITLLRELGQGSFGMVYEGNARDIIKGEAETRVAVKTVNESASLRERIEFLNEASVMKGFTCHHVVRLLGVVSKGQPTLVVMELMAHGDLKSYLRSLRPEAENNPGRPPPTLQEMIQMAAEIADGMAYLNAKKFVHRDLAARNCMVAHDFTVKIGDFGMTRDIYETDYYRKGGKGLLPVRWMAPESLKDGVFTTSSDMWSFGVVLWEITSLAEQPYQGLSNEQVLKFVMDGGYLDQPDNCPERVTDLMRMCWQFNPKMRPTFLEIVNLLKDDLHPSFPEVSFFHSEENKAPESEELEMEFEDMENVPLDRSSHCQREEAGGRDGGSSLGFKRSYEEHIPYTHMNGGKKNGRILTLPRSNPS
Sequence of Platelet-derived growth factor receptor beta (Homo sapiens) (P09619 whole entry): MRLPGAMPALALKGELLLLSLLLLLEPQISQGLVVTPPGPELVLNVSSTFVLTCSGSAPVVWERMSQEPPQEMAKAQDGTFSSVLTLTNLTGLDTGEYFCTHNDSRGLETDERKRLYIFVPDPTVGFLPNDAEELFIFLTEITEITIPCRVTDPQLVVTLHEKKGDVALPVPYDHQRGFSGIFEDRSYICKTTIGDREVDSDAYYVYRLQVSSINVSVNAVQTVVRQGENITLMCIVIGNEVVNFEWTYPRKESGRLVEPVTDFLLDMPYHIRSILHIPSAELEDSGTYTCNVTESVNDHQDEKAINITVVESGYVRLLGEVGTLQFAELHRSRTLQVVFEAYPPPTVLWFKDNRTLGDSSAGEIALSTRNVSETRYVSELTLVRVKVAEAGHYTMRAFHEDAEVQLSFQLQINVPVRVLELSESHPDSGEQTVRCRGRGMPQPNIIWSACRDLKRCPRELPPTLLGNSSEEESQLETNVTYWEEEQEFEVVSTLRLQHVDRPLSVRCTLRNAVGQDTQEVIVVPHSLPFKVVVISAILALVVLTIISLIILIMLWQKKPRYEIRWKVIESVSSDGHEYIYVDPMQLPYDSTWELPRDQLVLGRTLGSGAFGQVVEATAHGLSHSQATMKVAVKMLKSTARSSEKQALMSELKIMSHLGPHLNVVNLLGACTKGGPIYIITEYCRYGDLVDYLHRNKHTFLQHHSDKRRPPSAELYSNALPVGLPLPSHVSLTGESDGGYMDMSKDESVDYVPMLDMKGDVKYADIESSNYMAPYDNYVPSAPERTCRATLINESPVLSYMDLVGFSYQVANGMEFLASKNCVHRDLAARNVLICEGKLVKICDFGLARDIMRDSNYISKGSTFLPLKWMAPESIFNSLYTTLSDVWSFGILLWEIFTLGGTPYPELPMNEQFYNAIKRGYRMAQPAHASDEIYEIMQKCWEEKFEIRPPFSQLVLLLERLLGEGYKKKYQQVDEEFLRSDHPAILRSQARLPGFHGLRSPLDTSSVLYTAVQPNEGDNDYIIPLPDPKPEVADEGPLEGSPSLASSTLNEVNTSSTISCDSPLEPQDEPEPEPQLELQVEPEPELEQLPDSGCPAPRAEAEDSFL
Sequence of Proto-oncogene tyrosine-protein kinase Src (Homo sapiens) (P12931 2-536 limits assumed): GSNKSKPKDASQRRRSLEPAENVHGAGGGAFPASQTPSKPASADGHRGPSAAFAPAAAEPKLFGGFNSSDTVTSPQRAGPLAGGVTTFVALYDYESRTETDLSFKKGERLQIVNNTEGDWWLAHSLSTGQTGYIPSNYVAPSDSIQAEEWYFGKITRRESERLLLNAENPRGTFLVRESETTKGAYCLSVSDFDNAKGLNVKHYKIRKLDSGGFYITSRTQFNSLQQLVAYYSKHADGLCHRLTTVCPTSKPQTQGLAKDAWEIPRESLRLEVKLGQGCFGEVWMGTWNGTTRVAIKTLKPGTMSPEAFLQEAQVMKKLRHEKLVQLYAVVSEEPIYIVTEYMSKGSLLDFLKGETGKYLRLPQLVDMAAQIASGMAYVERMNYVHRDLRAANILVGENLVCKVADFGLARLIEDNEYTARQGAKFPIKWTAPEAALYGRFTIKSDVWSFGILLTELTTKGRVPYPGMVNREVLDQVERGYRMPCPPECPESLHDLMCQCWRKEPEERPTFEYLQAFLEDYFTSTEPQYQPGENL

Question: Which Activity [1] does the source give for `Cc1cc(Nc2ncnc3cnc(N4CCOCC4)cc23)ccc1Oc1ccc(C(=O)NCC(C)(C)C)cc1` here?
Answer: > 10 µM

Question: And the pIC50 [2]?
Answer: 7.68

Question: And the Activity [3]?
Answer: > 10 µM

Question: And the Activity [4]?
Answer: > 10 µM

Question: And the Activity [5]?
Answer: > 10 µM

Question: What about the Activity [6] of the same compound?
Answer: > 10 µM

Question: And the Activity [7]?
Answer: > 10 µM

Question: What about the Activity [8] of the same compound?
Answer: > 10 µM

Question: What about the pIC50 [9] of the same compound?
Answer: 7.62

Question: What about the Activity [10] of the same compound?
Answer: > 10 µM

Question: And the Activity [11]?
Answer: > 10 µM

Question: And the Activity [12]?
Answer: > 10 µM

Question: And the Activity [13]?
Answer: > 10 µM

Question: What about the Activity [14] of the same compound?
Answer: > 10 µM

Question: And the Papp A→B [15]?
Answer: 15.4 ×10⁻⁶ cm/s

Question: And the Activity [16]?
Answer: > 10 µM

Question: And the Activity [17]?
Answer: > 10 µM

Question: What about the Selectivity ratio [18] of the same compound?
Answer: > 410
